Calls of active or inactive are those of the source. No rule for the calls is given here.
Experiments:
[1] = system: Influenza B virus; experiment: Antiviral activity against Influenza B virus infected in dog MDCK cells assessed as reduction of virus-induced cytopathogenicity at 250 uM; format: functional, organism-based
Outline: (§1)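 Confluent cell monolayers were infected with 100 CCID50 of virus while exposed to varying compound concentrations. Cytopathicity was scored once it was complete in untreated infected controls. EC50 was taken as the concentration that reduced virus-induced cytopathogenicity by 50%.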

[2] = system: Influenza A virus; experiment: Antiviral activity against Influenza A virus H1N1 infected in dog MDCK cells assessed as reduction of virus-induced cytopathogenicity at 250 uM; format: functional, organism-based; outline: as §1
[3] = system: Mammalian orthoreovirus 1; experiment: Antiviral activity against Reovirus 1 infected in african green monkey Vero cells assessed as reduction of virus-induced cytopathogenicity at 250 uM; format: functional, organism-based
Outline: (§2)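 Confluent monolayers (HEL fibroblasts, Vero, or HeLa cells as listed) were infected with 100 CCID50 of virus in the presence of varying compound concentrations. Virus-induced cytopathicity or plaque formation was scored once cytopathicity was complete in untreated infected controls. EC50 was taken as the concentration reducing cytopathogenicity or plaque formation by 50%.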

[4] = system: HEL; experiment: Cytotoxicity against human HEL cells assessed as alteration of cell morphology up to 100 uM by microscopic analysis; format: cell-based
Outline: (§3)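 Uninfected host-cell cultures were exposed to compound and examined by microscopy. Cytotoxicity was expressed as the minimum cytotoxic concentration (MCC) causing a microscopically detectable alteration of normal cell morphology.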

[5] = system: Human alphaherpesvirus 2; experiment: Antiviral activity against Herpes simplex virus 2 G infected in human HEL cells assessed as reduction of virus-induced cytopathogenicity at 250 uM; format: functional, organism-based; details: strain G; outline: as §2
[6] = system: Human immunodeficiency virus 1; experiment: Antiviral activity against Human immunodeficiency virus 1 3B infected in human CEM cells assessed as reduction of virus-induced giant cell formation at 250 uM after 4 to 5 days; format: functional, organism-based; details: CCRF-CEM
Outline: (§4)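 CEM cells at 3 × 10^5 cells/mL were infected with HIV at 100 CCID50 per mL in the presence of compound dilutions. They were held 4–5 days at 37 °C in humidified CO2. Syncytium (giant cell) formation was scored microscopically, and EC50 was taken as the concentration inhibiting giant cell formation by 50%.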

[7] = system: Human alphaherpesvirus 1; experiment: Antiviral activity against thymidine kinase-deficient, ACV-resistant Herpes simplex virus 1 KOS infected in human HEL cells assessed as reduction of virus-induced cytopathogenicity at 250 uM; format: functional, organism-based; outline: as §1
[8] = system: MDCK; experiment: Cytotoxicity against dog MDCK cells assessed as alteration of cell morphology up to 100 uM by microscopic analysis; format: cell-based, Canis lupus familiaris; outline: as §3
[9] = system: Human immunodeficiency virus 2; experiment: Antiviral activity against Human immunodeficiency virus 2 ROD infected in human CEM cells assessed as reduction of virus-induced giant cell formation at 250 uM after 4 to 5 days; format: functional, organism-based; details: CCRF-CEM; outline: as §4
[10] = system: Vero; experiment: Cytotoxicity against african green monkey Vero cells assessed as alteration of cell morphology up to 100 uM by microscopic analysis; format: cell-based; details: chlorocebus sabaeus; outline: as §3
[11] = system: Coxsackievirus B4; experiment: Antiviral activity against Coxsackievirus B4 infected in african green monkey Vero cells assessed as reduction of virus-induced cytopathogenicity at 250 uM; format: functional, organism-based; outline: as §2
[12] = system: Influenza A virus; experiment: Antiviral activity against Influenza A virus H3N2 infected in dog MDCK cells assessed as reduction of virus-induced cytopathogenicity at 250 uM; format: functional, organism-based; outline: as §1
[13] = system: Human respirovirus 3; experiment: Antiviral activity against Parainfluenza virus 3 infected in african green monkey Vero cells assessed as reduction of virus-induced cytopathogenicity at 250 uM; format: functional, organism-based; outline: as §2
[14] = system: HeLa; experiment: Cytotoxicity against human HeLa cells assessed as alteration of cell morphology up to 100 uM by microscopic analysis; format: cell-based; outline: as §3
[15] = system: Sindbis virus; experiment: Antiviral activity against Sindbis virus infected in african green monkey Vero cells assessed as reduction of virus-induced cytopathogenicity at 250 uM; format: functional, organism-based; outline: as §2
[16] = system: Respiratory syncytial virus; experiment: Antiviral activity against Respiratory syncytial virus long infected in human HeLa cells assessed as reduction of virus-induced cytopathogenicity at 250 uM; format: functional, organism-based; outline: as §2
[17] = system: Felid alphaherpesvirus 1; experiment: Antiviral activity against Feline herpes virus infected in cat CRFK cells assessed as reduction of virus-induced cytopathogenicity at 250 uM; format: functional, organism-based
[18] = Cytotoxicity against cat CRFK cells assessed as alteration of cell morphology up to 100 uM by microscopic analysis; format: cell-based, Felis catus; outline: as §3
[19] = system: Punta Toro virus; experiment: Antiviral activity against Punta Toro virus infected in african green monkey Vero cells assessed as reduction of virus-induced cytopathogenicity at 250 uM; format: functional, organism-based; outline: as §2
[20] = system: Vesicular stomatitis virus; experiment: Antiviral activity against Vesicular stomatitis virus infected in human HeLa cells assessed as reduction of virus-induced cytopathogenicity at 250 uM; format: functional, organism-based; outline: as §1
[21] = system: Feline coronavirus; experiment: Antiviral activity against Feline coronavirus infected in cat CRFK cells assessed as reduction of virus-induced cytopathogenicity at 250 uM; format: functional, organism-based
[22] = system: Vesicular stomatitis virus; experiment: Antiviral activity against Vesicular stomatitis virus infected in human HEL cells assessed as reduction of virus-induced cytopathogenicity at 250 uM; format: functional, organism-based; outline: as §1
[23] = system: Human alphaherpesvirus 1; experiment: Antiviral activity against Herpes simplex virus 1 KOS infected in human HEL cells assessed as reduction of virus-induced cytopathogenicity at 250 uM; format: functional, organism-based; outline: as §2

| Structure (SMILES) | inhibition [1] | inhibition [2] | inhibition [3] | Activity [4] | inhibition [5] | inhibition [6] | inhibition [7] | Activity [8] | inhibition [9] | Activity [10] | inhibition [11] | inhibition [12] | inhibition [13] | Activity [14] | inhibition [15] | inhibition [16] | inhibition [17] | Activity [18] | inhibition [19] | inhibition [20] | also measured |
| --- | --- | --- | --- | --- | --- | --- | --- | --- | --- | --- | --- | --- | --- | --- | --- | --- | --- | --- | --- | --- | --- |
| CCOP(=O)(OCC)[C@H]1C[C@H](C(=O)Nc2cccc(OC)c2)ON1C (racemic) | inactive | inactive | inactive | Non-toxic | inactive | inactive | inactive | Non-toxic | inactive | Non-toxic | inactive | inactive | inactive | Non-toxic | inactive | inactive | inactive | Non-toxic | inactive | inactive | inhibition [21]: inactive; inhibition [22]: inactive; inhibition [23]: inactive |
| CCOP(=O)(OCC)[C@H]1C[C@H](C(=O)Nc2ccc(F)cc2)ON1C (racemic) | inactive | inactive | inactive | Non-toxic | inactive | inactive | inactive | Non-toxic | inactive | Non-toxic | inactive | inactive | inactive | Non-toxic | inactive | inactive | inactive | Non-toxic | inactive | inactive | inhibition [21]: inactive; inhibition [22]: inactive; inhibition [23]: inactive |
| CCOP(=O)(OCC)[C@H]1C[C@H](C(=O)Nc2cc(OC)c(OC)c(OC)c2)ON1C (mixture of isomers) | inactive | inactive | inactive | Non-toxic | inactive | inactive | inactive | Non-toxic | inactive | Non-toxic | inactive | inactive | inactive | Non-toxic | inactive | inactive | inactive | Non-toxic | inactive | inactive | inhibition [21]: inactive; inhibition [22]: inactive; inhibition [23]: inactive |
| CCOP(=O)(OCC)[C@@H]1C[C@H](C(=O)Nc2cccc(OC)c2)ON1C (mixture of isomers) | inactive | inactive | inactive | Non-toxic | inactive | inactive | inactive | Non-toxic | inactive | Non-toxic | inactive | inactive | inactive | Non-toxic | inactive | inactive | inactive | Non-toxic | inactive | inactive | inhibition [21]: inactive; inhibition [22]: inactive; inhibition [23]: inactive |
| CCOP(=O)(OCC)[C@@H]1C[C@H](C(=O)Nc2cccc(Cl)c2)ON1C (mixture of isomers) | inactive | inactive | inactive | Non-toxic | inactive | inactive | inactive | Non-toxic | inactive | Non-toxic | inactive | inactive | inactive | Non-toxic | inactive | inactive | inactive | Non-toxic | inactive | inactive | inhibition [21]: inactive; inhibition [22]: inactive; inhibition [23]: inactive |
| CCOc1ccc(NC(=O)[C@H]2C[C@@H](P(=O)(OCC)OCC)N(C)O2)cc1 (racemic) | inactive | inactive | inactive | Non-toxic | inactive | inactive | inactive | Non-toxic | inactive | Non-toxic | inactive | inactive | inactive | Non-toxic | inactive | inactive | inactive | Non-toxic | inactive | inactive | inhibition [21]: inactive; inhibition [22]: inactive; inhibition [23]: inactive |
| CCOP(=O)(OCC)[C@@H]1C[C@H](C(=O)Nc2ccccc2Cl)ON1C (mixture of isomers) | inactive | inactive | inactive | Non-toxic | inactive | inactive | inactive | Non-toxic | inactive | Non-toxic | inactive | inactive | inactive | Non-toxic | inactive | inactive | inactive | Non-toxic | inactive | inactive | inhibition [21]: inactive; inhibition [22]: inactive; inhibition [23]: inactive |
| CCOP(=O)(OCC)[C@H]1C[C@H](C(=O)Nc2ccccc2C(C)=O)ON1C (mixture of isomers) | inactive | inactive | inactive | Non-toxic | inactive | inactive | inactive | Non-toxic | inactive | Non-toxic | inactive | inactive | inactive | Non-toxic | inactive | inactive | inactive | Non-toxic | inactive | inactive | inhibition [21]: inactive; inhibition [22]: inactive; inhibition [23]: inactive |

Source: ChEMBL document CHEMBL2331506, “Design, synthesis, antiviral and cytostatic evaluation of novel isoxazolidine nucleotide analogues with a carbamoyl linker” (Bioorg Med Chem, 2013)
